According to publication PMC4832855 (Cancer Science, 2016):

Legend:
[1] = ref Kyowa Hakko Kirin Co., Ltd, Tokyo, unpublished data; cited from earlier work
Met = Met (Homo sapiens, UniProt P08581); experiment: Kinase inhibition profiling at 100 nmol/L; type: biochemical; conditions: read-out: Inhibition at 100 nmol/L
Lck = Lck (Homo sapiens, UniProt P06239); experiment: Kinase inhibition profiling at 100 nmol/L; type: biochemical; conditions: read-out: Inhibition at 100 nmol/L
p381 = experiment: Kinase inhibition profiling at 100 nmol/L; type: biochemical, human; conditions: p381, 100 nmol/L
[2] = Plasma protein binding, equilibrium dialysis; type: in vitro ADME; conditions: human, pH 7.2
EGFR = EGFR (Homo sapiens, UniProt P00533); experiment: Kinase inhibition profiling at 100 nmol/L; type: biochemical; conditions: read-out: Inhibition at 100 nmol/L
[3] = test system: phosphorylation of AKT in HT‐29/GFP cells; experiment: In vitro signal transduction assay; type: cell-based, human; conditions: same concentration ranges (up to 30 nmol/L)
Summary of the method: (§1)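 HT-29/GFP colon cancer cells in culture exposed to test compound, then stimulated with human IGF-1 or human insulin; receptor tyrosine phosphorylation and downstream signalling assessed across a concentration series.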

[4] = test system: HT‐29/GFP human colon cancer cells; experiment: Anti-proliferative activity; type: cell-based
TrkA = TrkA (Homo sapiens, UniProt P04629); experiment: Kinase inhibition profiling at 100 nmol/L; type: biochemical
advanced solid tumors = experiment: Phase I first-in-human study: response; type: in vivo
Summary of the method: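 Open-label phase I in patients with refractory advanced solid tumours; oral once daily after overnight fast for 28 days, 1-week observation, then continuous daily dosing; response assessed every 8 weeks by RECIST version 1.0.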

[5] = test system: non‐human primate, rodent; conditions: ref Kyowa Hakko Kirin Co., Tokyo, unpublished data; cited from earlier work
[6] = test system: IGF‐1‐induced tyrosine phosphorylation of IGF‐1R in HT‐29/GFP cells; experiment: In vitro signal transduction assay; type: cell-based, human; conditions: 30 nmol/L, 2 hours
Summary of the method: as §1

[7] = preliminary in vitro and in vivo studies; ref Kyowa Hakko Kirin Co., Tokyo, unpublished data; cited from earlier work
IGF‐1R = IGF‐1R (Homo sapiens, UniProt P08069); experiment: Kinase inhibition profiling at 100 nmol/L; type: biochemical; conditions: read-out: Inhibition at 100 nmol/L
[8] = test system: phosphorylation of Erk in HT‐29/GFP cells; experiment: In vitro signal transduction assay; type: cell-based, human; conditions: up to 30 nmol/L
Summary of the method: as §1

Src = Src (Homo sapiens, UniProt P12931); experiment: Kinase inhibition profiling at 100 nmol/L; type: biochemical; conditions: read-out: Inhibition at 100 nmol/L
Btc = experiment: Kinase inhibition profiling at 100 nmol/L; type: biochemical, human
[9] = test system: patients with advanced solid tumors; experiment: Phase I first-in-human study: safety, tolerability, DLT, MTD; type: in vivo
Summary of the method: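 Open-label 3+3 dose-escalation/de-escalation; oral once-daily dosing under overnight fasting for 28 days, 1-week observation, then continuous; AEs graded by CTCAE v3.0 with attribution; DLTs included grade 3 fasting hyperglycemia, grade 3 non-fasting hyperglycemia >4 h, grade 4 hyperglycemia, grade ≥2 cardiac toxicity, other grade ≥3 non-hematologic events, grade 4 neutropenia >7 days, grade 4 thrombocytopenia.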

[10] = molecular target: kinase insert domain receptor (Homo sapiens, UniProt P35968); experiment: Kinase inhibition profiling at 100 nmol/L; type: biochemical; conditions: read-out: Inhibition at 100 nmol/L
focal adhesion kinase = focal adhesion kinase (Homo sapiens, UniProt Q05397); experiment: Kinase inhibition profiling at 100 nmol/L; type: biochemical; conditions: read-out: Inhibition at 100 nmol/L
Chain of focal adhesion kinase (Q05397 whole entry): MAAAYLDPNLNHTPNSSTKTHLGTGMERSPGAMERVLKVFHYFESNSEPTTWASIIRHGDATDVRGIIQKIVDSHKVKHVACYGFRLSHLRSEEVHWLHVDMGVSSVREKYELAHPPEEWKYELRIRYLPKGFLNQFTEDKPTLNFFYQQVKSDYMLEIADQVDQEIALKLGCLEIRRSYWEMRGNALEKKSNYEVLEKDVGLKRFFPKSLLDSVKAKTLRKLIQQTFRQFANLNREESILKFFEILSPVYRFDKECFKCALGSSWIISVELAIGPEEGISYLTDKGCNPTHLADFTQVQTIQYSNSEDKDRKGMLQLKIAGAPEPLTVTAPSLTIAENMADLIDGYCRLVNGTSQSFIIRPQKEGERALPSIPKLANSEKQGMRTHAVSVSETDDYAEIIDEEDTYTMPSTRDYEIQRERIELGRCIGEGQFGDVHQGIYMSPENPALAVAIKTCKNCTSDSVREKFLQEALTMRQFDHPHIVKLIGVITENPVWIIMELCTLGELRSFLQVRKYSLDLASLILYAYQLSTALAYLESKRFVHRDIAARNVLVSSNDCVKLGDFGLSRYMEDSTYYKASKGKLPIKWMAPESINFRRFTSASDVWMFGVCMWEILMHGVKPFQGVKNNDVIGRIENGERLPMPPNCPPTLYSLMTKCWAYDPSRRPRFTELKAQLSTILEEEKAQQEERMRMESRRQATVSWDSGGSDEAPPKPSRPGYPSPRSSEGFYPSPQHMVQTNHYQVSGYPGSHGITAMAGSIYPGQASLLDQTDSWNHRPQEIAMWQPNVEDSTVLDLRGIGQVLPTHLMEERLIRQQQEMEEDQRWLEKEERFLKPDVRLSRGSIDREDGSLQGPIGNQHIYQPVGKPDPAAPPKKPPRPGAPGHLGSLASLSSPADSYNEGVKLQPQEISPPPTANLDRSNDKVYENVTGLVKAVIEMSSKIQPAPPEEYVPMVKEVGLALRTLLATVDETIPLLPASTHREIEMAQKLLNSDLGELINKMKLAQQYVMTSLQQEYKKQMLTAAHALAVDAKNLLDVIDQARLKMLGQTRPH

Chain of TrkA (P04629 33-796): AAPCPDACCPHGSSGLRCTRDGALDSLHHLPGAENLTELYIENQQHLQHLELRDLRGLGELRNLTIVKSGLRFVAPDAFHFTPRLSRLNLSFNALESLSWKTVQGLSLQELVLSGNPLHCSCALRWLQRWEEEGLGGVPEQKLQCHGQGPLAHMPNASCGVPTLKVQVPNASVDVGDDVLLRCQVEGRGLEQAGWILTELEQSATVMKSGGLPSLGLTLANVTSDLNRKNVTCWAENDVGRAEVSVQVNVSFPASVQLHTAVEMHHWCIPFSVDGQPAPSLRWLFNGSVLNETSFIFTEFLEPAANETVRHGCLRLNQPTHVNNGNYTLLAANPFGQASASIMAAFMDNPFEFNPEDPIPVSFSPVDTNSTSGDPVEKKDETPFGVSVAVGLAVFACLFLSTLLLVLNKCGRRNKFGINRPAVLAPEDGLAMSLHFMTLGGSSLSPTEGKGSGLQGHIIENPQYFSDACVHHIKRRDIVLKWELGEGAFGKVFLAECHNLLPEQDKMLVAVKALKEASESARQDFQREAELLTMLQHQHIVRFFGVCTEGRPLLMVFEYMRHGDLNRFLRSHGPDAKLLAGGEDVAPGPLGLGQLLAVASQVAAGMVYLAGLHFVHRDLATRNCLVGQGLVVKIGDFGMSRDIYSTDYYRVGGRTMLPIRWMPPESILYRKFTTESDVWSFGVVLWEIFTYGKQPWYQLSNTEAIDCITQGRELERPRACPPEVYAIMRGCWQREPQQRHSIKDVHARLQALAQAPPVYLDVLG
Chain of kinase insert domain receptor (P35968 20-1356): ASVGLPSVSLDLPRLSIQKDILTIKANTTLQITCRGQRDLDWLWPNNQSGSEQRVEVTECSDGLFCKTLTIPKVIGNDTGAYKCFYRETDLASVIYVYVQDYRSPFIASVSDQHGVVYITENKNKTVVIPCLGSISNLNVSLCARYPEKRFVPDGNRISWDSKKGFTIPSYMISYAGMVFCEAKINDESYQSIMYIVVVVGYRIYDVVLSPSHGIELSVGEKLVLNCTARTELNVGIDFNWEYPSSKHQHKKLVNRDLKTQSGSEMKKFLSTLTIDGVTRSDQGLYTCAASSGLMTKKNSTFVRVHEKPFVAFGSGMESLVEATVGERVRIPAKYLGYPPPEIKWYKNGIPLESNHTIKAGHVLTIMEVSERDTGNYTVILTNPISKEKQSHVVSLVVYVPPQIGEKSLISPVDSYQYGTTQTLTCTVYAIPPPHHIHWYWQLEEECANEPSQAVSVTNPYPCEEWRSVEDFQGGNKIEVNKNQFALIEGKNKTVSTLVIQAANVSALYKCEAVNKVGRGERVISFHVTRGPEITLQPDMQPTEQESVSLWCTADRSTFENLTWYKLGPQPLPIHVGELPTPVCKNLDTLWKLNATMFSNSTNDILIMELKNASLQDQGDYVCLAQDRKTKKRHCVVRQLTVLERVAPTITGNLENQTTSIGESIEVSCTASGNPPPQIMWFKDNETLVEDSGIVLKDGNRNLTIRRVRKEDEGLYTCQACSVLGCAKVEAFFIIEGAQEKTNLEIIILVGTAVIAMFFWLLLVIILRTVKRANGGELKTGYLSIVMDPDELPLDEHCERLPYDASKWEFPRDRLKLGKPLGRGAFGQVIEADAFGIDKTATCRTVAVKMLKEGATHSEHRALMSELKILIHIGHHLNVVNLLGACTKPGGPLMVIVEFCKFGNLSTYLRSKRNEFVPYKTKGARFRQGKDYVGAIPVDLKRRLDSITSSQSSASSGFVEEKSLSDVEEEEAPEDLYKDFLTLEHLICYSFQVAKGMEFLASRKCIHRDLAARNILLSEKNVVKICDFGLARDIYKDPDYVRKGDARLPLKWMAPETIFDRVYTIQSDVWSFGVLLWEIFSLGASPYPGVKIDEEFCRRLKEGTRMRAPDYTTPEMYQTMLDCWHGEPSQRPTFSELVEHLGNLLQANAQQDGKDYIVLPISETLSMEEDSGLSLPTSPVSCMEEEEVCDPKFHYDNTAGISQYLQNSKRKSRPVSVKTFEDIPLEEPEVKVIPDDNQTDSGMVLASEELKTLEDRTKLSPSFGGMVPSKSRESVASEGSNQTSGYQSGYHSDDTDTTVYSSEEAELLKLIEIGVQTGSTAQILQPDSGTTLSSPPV
Chain of IGF‐1R (P08069 31-1367): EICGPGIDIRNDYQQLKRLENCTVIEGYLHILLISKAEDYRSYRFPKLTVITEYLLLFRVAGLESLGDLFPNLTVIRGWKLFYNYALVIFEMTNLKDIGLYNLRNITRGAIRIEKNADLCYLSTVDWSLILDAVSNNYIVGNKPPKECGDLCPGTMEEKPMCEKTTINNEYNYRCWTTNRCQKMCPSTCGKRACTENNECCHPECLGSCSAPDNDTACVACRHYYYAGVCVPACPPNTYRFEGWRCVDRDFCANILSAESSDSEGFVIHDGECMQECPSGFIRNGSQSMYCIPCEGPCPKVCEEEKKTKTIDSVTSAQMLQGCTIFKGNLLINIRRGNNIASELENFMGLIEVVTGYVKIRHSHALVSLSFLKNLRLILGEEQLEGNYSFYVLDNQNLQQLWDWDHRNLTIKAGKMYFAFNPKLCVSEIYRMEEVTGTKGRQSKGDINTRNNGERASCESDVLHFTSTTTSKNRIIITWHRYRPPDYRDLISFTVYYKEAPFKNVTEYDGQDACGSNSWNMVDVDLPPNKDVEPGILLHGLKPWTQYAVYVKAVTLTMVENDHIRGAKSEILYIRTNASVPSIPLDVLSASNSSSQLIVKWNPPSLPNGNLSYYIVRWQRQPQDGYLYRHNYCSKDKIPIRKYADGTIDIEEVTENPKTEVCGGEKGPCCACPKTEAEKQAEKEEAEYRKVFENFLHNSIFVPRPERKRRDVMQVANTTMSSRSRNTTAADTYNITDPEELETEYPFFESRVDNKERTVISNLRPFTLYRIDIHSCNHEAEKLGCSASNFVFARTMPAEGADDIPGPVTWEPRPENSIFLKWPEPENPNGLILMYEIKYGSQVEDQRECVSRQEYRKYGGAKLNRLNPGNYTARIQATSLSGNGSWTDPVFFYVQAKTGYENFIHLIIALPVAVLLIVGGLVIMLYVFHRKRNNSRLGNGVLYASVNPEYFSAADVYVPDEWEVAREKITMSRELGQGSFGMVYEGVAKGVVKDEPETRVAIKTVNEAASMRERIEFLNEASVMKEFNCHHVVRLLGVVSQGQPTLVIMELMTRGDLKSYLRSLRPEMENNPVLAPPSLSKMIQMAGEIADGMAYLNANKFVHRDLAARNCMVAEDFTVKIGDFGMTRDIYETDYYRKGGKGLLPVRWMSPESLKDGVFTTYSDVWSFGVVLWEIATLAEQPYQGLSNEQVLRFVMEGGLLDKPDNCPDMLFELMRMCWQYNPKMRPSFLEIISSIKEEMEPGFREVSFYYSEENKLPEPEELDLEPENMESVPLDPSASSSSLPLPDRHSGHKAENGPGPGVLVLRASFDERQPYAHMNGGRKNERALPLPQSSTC
Chain of Lck (P06239 whole entry): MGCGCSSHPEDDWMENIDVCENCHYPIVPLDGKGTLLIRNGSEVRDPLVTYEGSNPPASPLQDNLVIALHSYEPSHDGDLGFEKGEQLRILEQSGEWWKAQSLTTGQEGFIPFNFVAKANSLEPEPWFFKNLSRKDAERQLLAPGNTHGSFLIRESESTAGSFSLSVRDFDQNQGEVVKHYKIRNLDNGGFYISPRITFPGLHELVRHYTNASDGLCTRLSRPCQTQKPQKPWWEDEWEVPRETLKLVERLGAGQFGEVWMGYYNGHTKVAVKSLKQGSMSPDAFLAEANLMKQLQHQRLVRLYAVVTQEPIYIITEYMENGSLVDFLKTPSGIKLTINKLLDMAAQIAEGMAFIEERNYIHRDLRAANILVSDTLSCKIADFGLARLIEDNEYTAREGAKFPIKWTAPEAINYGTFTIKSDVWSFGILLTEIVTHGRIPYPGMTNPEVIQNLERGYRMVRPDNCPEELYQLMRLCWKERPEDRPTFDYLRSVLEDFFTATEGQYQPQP

Cc1ccsc1C(=O)Nc1cc(CN2CCN(C(=O)CO)CC2)ccc1/C=C/c1n[nH]c2ccccc12 [KW‐2450]
Protein bound [1]: 98.5–99.0% | inhibition at 0.1 µM (Met): 33.8% | inhibition at 0.1 µM (Lck): 33.7% | Inhibition at 100 nmol/L (p381): –2.5% | fraction unbound at 6 h [2]: 0.009 to 0.016 | inhibition at 0.1 µM (EGFR): 2.5% | Inhibition of phosphorylation of AKT downstream to IGF‐1R or IR [3]: inhibited phosphorylation of AKT | GI50 [4]: 380 nM | Inhibition at 100 nmol/L (TrkA; TrkA, 100 nmol/L): 101.1% | inhibition at 0.1 µM (TrkA; read-out: Inhibition at 100 nmol/L, TrkA, 100 nmol/L): > 90% | Median progression‐free survival (advanced solid tumors; 37.5 mg/day): 65.0 days | Patients with stable disease (advanced solid tumors; 37.5 mg/day): 1 n | Median progression‐free survival (advanced solid tumors; 50 mg/day): 141 days | Patients with stable disease (advanced solid tumors; 50 mg/day): 3 n | Complete or partial responses (advanced solid tumors; 10 patients evaluable for response): no complete or partial responses | Patients with stable disease (advanced solid tumors; 10 patients evaluable for response, both doses): 40% | Median progression‐free survival (advanced solid tumors; overall): 66.5 days | Hyperglycemia at pharmacologically active (lower) doses [5]: hyperglycemia induced | Inhibition of IGF‐1‐induced tyrosine phosphorylation of IGF‐1R [6]: complete inhibition | Antitumor effect in combination with lapatinib and letrozole [7]: synergistic antitumor effects | inhibition at 0.1 µM (IGF‐1R): 94.1% | Inhibitory activity against phosphorylation of Erk [8]: without any inhibitory activity | inhibition at 0.1 µM (Src): 53.8% | Inhibition at 100 nmol/L (Btc): 63.2% | Anorexia, treatment‐related, Grade 1–2 ([9]; 37.5 mg/day (n = 7)): 2 (28.6) No. of patients (%) | Anorexia, treatment‐related, Grade 3 ([9]; 37.5 mg/day (n = 7)): 0 (0.0) No. of patients (%) | Constipation, treatment‐related, Grade 1–2 ([9]; 37.5 mg/day (n = 7)): 1 (14.3) No. of patients (%) | Constipation, treatment‐related, Grade 3 ([9]; 37.5 mg/day (n = 7)): 0 (0.0) No. of patients (%) | Decreased appetite, treatment‐related, Grade 1–2 ([9]; 37.5 mg/day (n = 7)): 0 (0.0) No. of patients (%) | Decreased appetite, treatment‐related, Grade 3 ([9]; 37.5 mg/day (n = 7)): 0 (0.0) No. of patients (%) | Diarrhea, treatment‐related, Grade 1–2 ([9]; 37.5 mg/day (n = 7)): 0 (0.0) No. of patients (%) | Diarrhea, treatment‐related, Grade 3 ([9]; 37.5 mg/day (n = 7)): 0 (0.0) No. of patients (%) | Dizziness, treatment‐related, Grade 1–2 ([9]; 37.5 mg/day (n = 7)): 1 (14.3) No. of patients (%) | Dizziness, treatment‐related, Grade 3 ([9]; 37.5 mg/day (n = 7)): 0 (0.0) No. of patients (%) | Fatigue, treatment‐related, Grade 1–2 ([9]; 37.5 mg/day (n = 7)): 4 (57.1) No. of patients (%) | Fatigue, treatment‐related, Grade 3 ([9]; 37.5 mg/day (n = 7)): 0 (0.0) No. of patients (%) | Hyperglycemia, treatment‐related, Grade 1–2 ([9]; 37.5 mg/day (n = 7)): 1 (14.3) No. of patients (%) | Hyperglycemia, treatment‐related, Grade 3 ([9]; 37.5 mg/day (n = 7)): 0 (0.0) No. of patients (%) | Mucosal inflammation, treatment‐related, Grade 1–2 ([9]; 37.5 mg/day (n = 7)): 1 (14.3) No. of patients (%) | Mucosal inflammation, treatment‐related, Grade 3 ([9]; 37.5 mg/day (n = 7)): 0 (0.0) No. of patients (%) | Nausea, treatment‐related, Grade 1–2 ([9]; 37.5 mg/day (n = 7)): 2 (28.6) No. of patients (%) | Nausea, treatment‐related, Grade 3 ([9]; 37.5 mg/day (n = 7)): 0 (0.0) No. of patients (%) | Pain, treatment‐related, Grade 1–2 ([9]; 37.5 mg/day (n = 7)): 0 (0.0) No. of patients (%) | Pain, treatment‐related, Grade 3 ([9]; 37.5 mg/day (n = 7)): 0 (0.0) No. of patients (%) | Rash, treatment‐related, Grade 1–2 ([9]; 37.5 mg/day (n = 7)): 1 (14.3) No. of patients (%) | Rash, treatment‐related, Grade 3 ([9]; 37.5 mg/day (n = 7)): 1 (14.3) No. of patients (%) | Vomiting, treatment‐related, Grade 1–2 ([9]; 37.5 mg/day (n = 7)): 1 (14.3) No. of patients (%) | Vomiting, treatment‐related, Grade 3 ([9]; 37.5 mg/day (n = 7)): 0 (0.0) No. of patients (%) | Patients with dose‐limiting toxicity ([9]; 37.5 mg/day, one of seven patients, grade 3 rash): 14.3% | Anorexia, treatment‐related, Grade 1–2 ([9]; 50 mg/day (n = 6)): 0 (0.0) No. of patients (%) | Anorexia, treatment‐related, Grade 3 ([9]; 50 mg/day (n = 6)): 0 (0.0) No. of patients (%) | Constipation, treatment‐related, Grade 1–2 ([9]; 50 mg/day (n = 6)): 1 (16.7) No. of patients (%) | Constipation, treatment‐related, Grade 3 ([9]; 50 mg/day (n = 6)): 0 (0.0) No. of patients (%) | Decreased appetite, treatment‐related, Grade 1–2 ([9]; 50 mg/day (n = 6)): 3 (50.0) No. of patients (%) | Decreased appetite, treatment‐related, Grade 3 ([9]; 50 mg/day (n = 6)): 0 (0.0) No. of patients (%) | Diarrhea, treatment‐related, Grade 1–2 ([9]; 50 mg/day (n = 6)): 2 (33.3) No. of patients (%) | Diarrhea, treatment‐related, Grade 3 ([9]; 50 mg/day (n = 6)): 0 (0.0) No. of patients (%) | Dizziness, treatment‐related, Grade 1–2 ([9]; 50 mg/day (n = 6)): 2 (33.3) No. of patients (%) | Dizziness, treatment‐related, Grade 3 ([9]; 50 mg/day (n = 6)): 0 (0.0) No. of patients (%) | Fatigue, treatment‐related, Grade 1–2 ([9]; 50 mg/day (n = 6)): 4 (66.7) No. of patients (%) | Fatigue, treatment‐related, Grade 3 ([9]; 50 mg/day (n = 6)): 0 (0.0) No. of patients (%) | Hyperglycemia, treatment‐related, Grade 1–2 ([9]; 50 mg/day (n = 6)): 2 (33.3) No. of patients (%) | Hyperglycemia, treatment‐related, Grade 3 ([9]; 50 mg/day (n = 6)): 2 (33.3) No. of patients (%) | Mucosal inflammation, treatment‐related, Grade 1–2 ([9]; 50 mg/day (n = 6)): 1 (16.7) No. of patients (%) | Mucosal inflammation, treatment‐related, Grade 3 ([9]; 50 mg/day (n = 6)): 0 (0.0) No. of patients (%) | Nausea, treatment‐related, Grade 1–2 ([9]; 50 mg/day (n = 6)): 4 (66.7) No. of patients (%) | Nausea, treatment‐related, Grade 3 ([9]; 50 mg/day (n = 6)): 0 (0.0) No. of patients (%) | Pain, treatment‐related, Grade 1–2 ([9]; 50 mg/day (n = 6)): 2 (33.3) No. of patients (%) | Pain, treatment‐related, Grade 3 ([9]; 50 mg/day (n = 6)): 0 (0.0) No. of patients (%) | Rash, treatment‐related, Grade 1–2 ([9]; 50 mg/day (n = 6)): 0 (0.0) No. of patients (%) | Rash, treatment‐related, Grade 3 ([9]; 50 mg/day (n = 6)): 0 (0.0) No. of patients (%) | Vomiting, treatment‐related, Grade 1–2 ([9]; 50 mg/day (n = 6)): 1 (16.7) No. of patients (%) | Vomiting, treatment‐related, Grade 3 ([9]; 50 mg/day (n = 6)): 0 (0.0) No. of patients (%) | Patients with dose‐limiting toxicity ([9]; 50 mg/day, two of six patients, grade 3 non‐fasting hyperglycemia): 33.3% | Anorexia, treatment‐related, Grade 1–2 ([9]; Total (n = 13)): 2 (15.4) No. of patients (%) | Anorexia, treatment‐related, Grade 3 ([9]; Total (n = 13)): 0 (0.0) No. of patients (%) | Constipation, treatment‐related, Grade 1–2 ([9]; Total (n = 13)): 2 (15.4) No. of patients (%) | Constipation, treatment‐related, Grade 3 ([9]; Total (n = 13)): 0 (0.0) No. of patients (%) | Decreased appetite, treatment‐related, Grade 1–2 ([9]; Total (n = 13)): 3 (23.1) No. of patients (%) | Decreased appetite, treatment‐related, Grade 3 ([9]; Total (n = 13)): 0 (0.0) No. of patients (%) | Diarrhea, treatment‐related, Grade 1–2 ([9]; Total (n = 13)): 2 (15.4) No. of patients (%) | Diarrhea, treatment‐related, Grade 3 ([9]; Total (n = 13)): 0 (0.0) No. of patients (%) | Dizziness, treatment‐related, Grade 1–2 ([9]; Total (n = 13)): 3 (23.1) No. of patients (%) | Dizziness, treatment‐related, Grade 3 ([9]; Total (n = 13)): 0 (0.0) No. of patients (%) | Fatigue, treatment‐related, Grade 1–2 ([9]; Total (n = 13)): 8 (61.5) No. of patients (%) | Fatigue, treatment‐related, Grade 3 ([9]; Total (n = 13)): 0 (0.0) No. of patients (%) | Hyperglycemia, treatment‐related, Grade 1–2 ([9]; Total (n = 13)): 3 (23.1) No. of patients (%) | Hyperglycemia, treatment‐related, Grade 3 ([9]; Total (n = 13)): 2 (15.4) No. of patients (%) | Mucosal inflammation, treatment‐related, Grade 1–2 ([9]; Total (n = 13)): 2 (15.4) No. of patients (%) | Mucosal inflammation, treatment‐related, Grade 3 ([9]; Total (n = 13)): 0 (0.0) No. of patients (%) | Nausea, treatment‐related, Grade 1–2 ([9]; Total (n = 13)): 6 (46.2) No. of patients (%) | Nausea, treatment‐related, Grade 3 ([9]; Total (n = 13)): 0 (0.0) No. of patients (%) | Pain, treatment‐related, Grade 1–2 ([9]; Total (n = 13)): 2 (15.4) No. of patients (%) | Pain, treatment‐related, Grade 3 ([9]; Total (n = 13)): 0 (0.0) No. of patients (%) | Vomiting, treatment‐related, Grade 1–2 ([9]; Total (n = 13)): 2 (15.4) No. of patients (%) | Vomiting, treatment‐related, Grade 3 ([9]; Total (n = 13)): 0 (0.0) No. of patients (%) | Maximum tolerated dose (MTD) ([9]; once daily orally, continuous): 37.5 mg | Recommended phase II dose (RP2D) ([9]; oral, once daily): 37.5 mg/day | inhibition at 0.1 µM [10]: > 90% | inhibition at 0.1 µM (focal adhesion kinase): > 90%
